Reference: ChEMBL document CHEMBL3400116, “Synthesis and activities towards resistant cancer cells of sulfone and sulfoxide griseofulvin derivatives” (Bioorg Med Chem Lett, 2015)

Tests used:
[1] = Antiproliferative activity against exponentially growing adherent human SCC114 cells assessed as inhibition of cell proliferation after 72 hrs by luminescence detection based ATPlite assay; type: functional; conditions: SCC114, 72 h
Outline: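 SCC-114 cells seeded at 10^3 cells/well in 96-well plates and left to grow exponentially as adherent cultures. After 72 h exposure at 37 °C in 5% CO2, viability was read by ATPlite luminescence of ATP from viable cells. IC50 came from nonlinear regression with a sigmoidal dose-response and variable Hill slope.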

[2] = tested on: HCC1937; test: Antiproliferative activity against exponentially growing adherent human HCC1937 cells assessed as inhibition of cell proliferation at 10 uM after 48 hrs by luminescence detection based ATPlite assay; conditions: HCC1937, 48 h
[3] = tested on: HCC1937; test: Antiproliferative activity against exponentially growing adherent human HCC1937 cells assessed as inhibition of cell proliferation after 48 hrs by luminescence detection based ATPlite assay; conditions: HCC1937, 48 h

SMILES | IC50 [3] | IC50 [1] | inhibition at 10 µM [2]
COc1cc(OC)c2c(c1Cl)O[C@]1(C2=O)C(SCCN(C)C)=CC(=O)C[C@H]1C | > 10000 nM | 1450 nM | 0%
COc1cc(OC)c2c(c1Cl)O[C@]1(C2=O)C(S(=O)(=O)CCN(C)C)=CC(=O)C[C@H]1C | 5900 nM | 2800 nM | –
COc1cc(OC)c2c(c1Cl)O[C@]1(C2=O)C(S(C)(=O)=O)=CC(=O)C[C@H]1C | > 10000 nM | 1900 nM | 40%
COc1cc(OC)c2c(c1Cl)O[C@@]1(C=C([S+]([O-])Cc3ccccc3)C(=O)C[C@H]1C)C2=O (some centres undefined) | – | 20 nM | –
COc1cc(OC)c2c(c1Cl)O[C@@]1(C=C(S(=O)(=O)Cc3ccccc3)C(=O)C[C@H]1C)C2=O | 900 nM | – | –
COc1cc(OC)c2c(c1Cl)O[C@]1(C2=O)C(SCc2ccccc2)=CC(=O)C[C@H]1C | > 10000 nM | – | –
COc1cc(OC)c2c(c1Cl)O[C@]1(C2=O)C(OCc2ccccc2)=CC(=O)C[C@H]1C | > 10000 nM | 980 nM | 0%
COC1=CC(=O)C[C@@H](C)[C@]12Oc1c(Cl)c(OC)cc(OC)c1C2=O [GRISEOFULVIN] | > 10000 nM | 6400 nM | 0%
C/C(=C\c1csc(C)n1)[C@@H]1C[C@@H]2O[C@]2(C)CCC[C@H](C)[C@H](O)[C@@H](C)C(=O)C(C)(C)[C@@H](O)CC(=O)O1 [PATUPILONE] | > 10000 nM | 0.17 nM | 0%

Now from value to compound, other results behind:

IC50 [3] | SMILES | IC50 [1] | inhibition at 10 µM [2]
1400 nM | COc1cc(OC)c2c(c1Cl)O[C@]1(C2=O)C(S(=O)(=O)Cc2ccccc2)=CC(=O)C[C@H]1C | 400 nM | –
1600 nM | COc1cc(OC)c2c(c1Cl)O[C@]1(C2=O)C(S(=O)(=O)c2ccccc2)=CC(=O)C[C@H]1C | 1000 nM | –
400 nM | COc1cc(OC)c2c(c1Cl)O[C@@]1(C=C([S+]([O-])c3ccccc3)C(=O)C[C@H]1C)C2=O (some centres undefined) | 250 nM | –
700 nM | COc1cc(OC)c2c(c1Cl)O[C@@]1(C=C(S(=O)(=O)c3ccccc3)C(=O)C[C@H]1C)C2=O | 400 nM | –
> 10000 nM | CC(=O)O[C@H]1C(=O)[C@@]2(C)[C@H]([C@H](OC(=O)c3ccccc3)[C@]3(O)C[C@H](OC(=O)[C@H](O)[C@@H](NC(=O)c4ccccc4)c4ccccc4)C(C)=C1C3(C)C)[C@]1(OC(C)=O)CO[C@@H]1C[C@@H]2O [PACLITAXEL] | 0.3 nM | 0%
> 10000 nM | CCC1=C[C@@H]2CN(C1)Cc1c([nH]c3ccccc13)[C@@](C(=O)OC)(c1cc3c(cc1OC)N(C)[C@H]1[C@@](O)(C(=O)OC)[C@H](OC(C)=O)[C@]4(CC)C=CCN5CC[C@]31[C@@H]54)C2 [VINORELBINE] | 0.07 nM | 0%
